Activity calls are given as the source filed them. No cut-off for these calls is given here.
Columns and labels:
[1] = Volume of distribution at steady state in Sprague-Dawley rat at 2 mg/kg, iv by HPLC-MS analysis; format: ADME, organism-based; settings: in vivo, read-out: Vdss
How it was run: (§1)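 Male rats (330−380 g, 9−10 weeks old), quarantined 1 week, jugular-vein cannula implanted 1 day before dosing; n = 3. Single iv dose in DMA/PEG400 (20%/80%, v/v). Blood (100 μL) was drawn via cannula at 0, 2, 5, 15, 30 min and 1, 2, 4, 6, 8, 24 h and kept on ice. Plasma was analysed by HPLC−MS/MS. Vss came from noncompartmental analysis.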

HCC1806 = assay: Synergistic cytotoxicity against human HCC1806 cells assessed as reduction in cell viability at ED50 in presence of BPTES by MTS assay; format: functional
How it was run: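 HCC1806 breast carcinoma cells seeded at 3000 cells/well and co-treated with the inhibitor and BPTES; viability read by MTS. […] Three independent experiments.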

[2] = target: T1, Glutaminase liver isoform, mitochondrial (Homo sapiens) (UniProt Q9UI32); assay: Inhibition of human GLS2 in GLS1 deficient human Aspc-1 cells assessed as decrease in cellular glutamate production after 4 hrs by amplex red glutamic acid assay
T1 sequence (whole entry): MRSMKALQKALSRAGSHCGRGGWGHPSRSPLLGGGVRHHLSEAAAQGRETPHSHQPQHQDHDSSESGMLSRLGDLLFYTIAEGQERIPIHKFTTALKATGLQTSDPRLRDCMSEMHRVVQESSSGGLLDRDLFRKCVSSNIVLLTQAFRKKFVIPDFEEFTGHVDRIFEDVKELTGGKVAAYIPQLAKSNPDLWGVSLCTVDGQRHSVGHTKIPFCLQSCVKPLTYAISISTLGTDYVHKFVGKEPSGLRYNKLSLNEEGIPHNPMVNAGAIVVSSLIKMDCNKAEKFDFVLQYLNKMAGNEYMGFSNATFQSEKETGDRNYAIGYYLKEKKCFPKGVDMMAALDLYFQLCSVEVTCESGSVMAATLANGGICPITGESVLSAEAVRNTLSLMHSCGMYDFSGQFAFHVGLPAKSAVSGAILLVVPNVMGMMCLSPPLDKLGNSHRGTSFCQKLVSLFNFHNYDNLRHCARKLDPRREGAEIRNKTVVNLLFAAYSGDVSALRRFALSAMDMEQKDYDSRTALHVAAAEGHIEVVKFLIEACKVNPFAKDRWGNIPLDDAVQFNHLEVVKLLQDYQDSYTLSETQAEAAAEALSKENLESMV
How it was run: (§2)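 GLS-knockout AsPC-1 cells made with GLS-KO ZFN mRNA, single-cell cloned, and grown in glutamine-free RPMI 1640 with 10% FBS. Cells seeded at 30 000/well and grown 24 h at 37 °C. Treated 4 h with 1% DMSO vehicle or 3.13−100 μM inhibitor, washed with PBS, and lysed in NP-40 buffer (4 °C, 20 min). Lysate glutamate measured by Amplex Red. Three independent experiments in duplicate.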

ASPC1 [3] = assay: Antitumor activity against human Aspc-1 cells xenografted in Balb/cAnN.Cg-Foxn1nu/CrlNarl mouse assessed as tumor growth inhibition at 25 mg/kg, ip once daily administered for 5 days followed by 2 days without dosing for 68 days relative to control; format: functional; settings: read-out: TGI
How it was run: (§3)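 Male nude mice (7−8 weeks, 18−22 g) received 4.5 × 10^6 AsPC-1 cells sc in the right flank, in HBSS mixed 1:1 with Matrigel. Mice were randomized once mean tumor reached ~100 mm3 (day 1). Dosing was ip once daily, 5 days on/2 days off, with 2% DMSO/PBS as vehicle. Tumors were measured twice weekly, V = ab²/2. %TGI = [1 − ((Tt − T0)/(Ct − C0))] × 100 from median volumes; Student's t test.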

ASPC1 [4] = assay: Antitumor activity against human Aspc-1 cells xenografted in Balb/cAnN.Cg-Foxn1nu/CrlNarl nude mouse assessed as tumor growth inhibition at 50 mg/kg, ip once daily administered for 5 days followed by 2 days without dosing for 68 days relative to control; format: functional; settings: read-out: TGI; how it was run: as §3
[5] = target: T1, Glutaminase liver isoform, mitochondrial (Homo sapiens); assay: Inhibition of human GLS2 in GLS1 deficient human Aspc-1 cells assessed as decrease in cellular glutamate production at 3.13 to 100 uM after 4 hrs by amplex red glutamic acid assay; how it was run: as §2
[6] = Terminal half life in Sprague-Dawley rat at 2 mg/kg, iv by HPLC-MS analysis; format: ADME, organism-based; settings: in vivo, read-out: beta t1/2 (converted)
How it was run: (§4)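 Male rats (330−380 g, 9−10 weeks old), jugular-vein cannulated 1 day before dosing, n = 3. Dosed iv in DMA/PEG400 (20%/80%, v/v) or po in 1% CMC/0.5% Tween-80. Blood (100 μL) drawn at 0, 2 min, 5 min (iv only), 15 and 30 min, and 1, 2, 4, 6, 8 and 24 h. Plasma measured by LC-MS/MS; parameters from noncompartmental analysis.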

[7] = Total clearance in Sprague-Dawley rat at 2 mg/kg, iv by HPLC-MS analysis; format: ADME, organism-based; settings: in vivo
How it was run: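 Male rats (330−380 g, 9−10 weeks old), jugular-vein cannulated 1 day before dosing, n = 3. Dosed iv in DMA/PEG400 (20%/80%, v/v) or po in 1% CMC/0.5% Tween-80. Plasma measured by LC-MS/MS; parameters from noncompartmental analysis.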

[8] = AUC (0 to infinity) in Sprague-Dawley rat at 2 mg/kg, iv by HPLC-MS analysis; format: ADME, organism-based; set-up: dose 2 mg/kg, route intravenous, time infinity; settings: in vivo; how it was run: as §4
Mus musculus = assay: Toxicity in BALB/CAnN.Cg-Foxn1nu/CrlNarl mouse xenografted with human Aspc-1 cells assessed as loss in body weight at 25 mg/kg, ip once daily administered for 5 days followed by 2 days without dosing for 43 days relative to control; format: organism-based, BALB/C; settings: in vivo
ASPC1 [9] = assay: Antitumor activity against human Aspc-1 cells xenografted in Balb/cAnN.Cg-Foxn1nu/CrlNarl mouse assessed as tumor growth inhibition at 50 mg/kg, ip once daily administered for 5 days followed by 2 days without dosing for 43 days relative to control; format: functional; settings: read-out: TGI; how it was run: as §3
ASPC1 [10] = assay: Antitumor activity against human Aspc-1 cells xenografted in Balb/cAnN.Cg-Foxn1nu/CrlNarl mouse assessed as tumor growth inhibition at 25 mg/kg, ip once daily administered for 5 days followed by 2 days without dosing for 43 days relative to control; format: functional; settings: read-out: TGI; how it was run: as §3
[11] = Volume of distribution at steady state in Sprague-Dawley rat at 0.1 mg/kg, iv by HPLC-MS analysis; format: ADME, organism-based; settings: in vivo, read-out: Vdss; how it was run: as §1
[12] = Total clearance in Sprague-Dawley rat at 0.1 mg/kg, iv by HPLC-MS analysis; format: ADME, organism-based; settings: in vivo; how it was run: as §4

Vd [1] [L/kg]	inhibition [2]	inhibition [5]	half-life [6] [h]	clearance [7] [mL/min/kg]	AUC(0-inf) [8] [ng·h/mL]	Vd [11] [L/kg]	clearance [12] [mL/min/kg]	Compound	CI (HCC1806)	inhibition in vivo at 25 mg/kg (ASPC1 [3]) [%]	inhibition in vivo at 50 mg/kg (ASPC1 [4]) [%]	Activity (Mus musculus) [%]	inhibition in vivo at 50 mg/kg (ASPC1 [9]) [%]	inhibition in vivo at 25 mg/kg (ASPC1 [10]) [%]
0.1	Dose-dependent effect	Active	5	0.9	43600			O=C1NC(=O)/C(=C/c2ccc(-c3ccc(-n4c(-c5cccs5)cc(/C=C5\SC(=O)NC5=O)c4-c4cccs4)cc3)cc2)S1	0.13 - 0.14	2.3	49			
						0.4	0.4	Cc1cc(/C=C2\SC(=O)NC2=O)c(C)n1-c1ccc(-c2ccc(/C=C3\SC(=O)NC3=O)cc2)cc1				> 10	64	60

— ChEMBL document CHEMBL4011632, “Design, Synthesis, and Evaluation of Thiazolidine-2,4-dione Derivatives as a Novel Class of Glutaminase Inhibitors” (J Med Chem, 2017)
